Consider one substance from publication PMC4500736 (Journal of neuroscience methods, 2015).

Where no end group is shown, it is not given here.

Data set [1] has as its system unilateral 6-OHDA lesioned F344 rats. The data set is described as follows: d-amphetamine-induced rotation in 6-OHDA-lesioned rats. The data set is classed as in vivo, rat. Conditions: animals taken out to 6 weeks (data not shown), n = 3 DNSP-11, n = 2 vehicle.
The test system is the same in data set [2]. Description: DA and DA metabolite levels. The data set is classed as in vivo, rat. Conditions: 5 weeks post 6-OHDA, 300 μg intranasal daily, p < 0.01.
Another data set concerns normal F344 rats. The data set is classed as in vivo, rat. Conditions: 300 μg intranasal 5 days a week for 3 weeks, p < 0.05. The method in brief:
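Normal F344 rats under light isoflurane (~1.0–3.0% with […]), supine. Striatum and SN harvested as 2 mm sections, frozen −80 °C. DA, DOPAC, HVA by HPLC-EC (ng/g wet tissue); turnover ratios; one-way ANOVA, Bonferroni.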

The conditions of data set [3]: dissolved in 0.9% sterile saline; cited from earlier work.
In data set [4] the test system is unilateral 6-OHDA lesioned F344 rats. Description: TH+ fiber density in the SNpr of 6-OHDA lesioned rats. It counts as in vivo, rat. Conditions: mean ± SEM. The method in brief:
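Unilateral 3-site striatal 6-OHDA lesion (right hemisphere). Intranasal test compound 300 μg or vehicle daily for 7 days pre-lesion, ~60 min before infusion, then 35 ± 3 days. Midbrain fixed in 4% paraformaldehyde for 24 h, then 15 & 30% sucrose; 30 μm coronal sections. Ipsilateral SNpr TH+ immunoreactive area measured at −5.24, −5.60 and −5.96 mm from bregma. Two-tailed unpaired t-test.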

As to “PPEAPAEDRSL-NH2 [DNSP-11, Dopamine neuron stimulating peptide-11]”, the “reduction in d-amphetamine-induced rotations compared to vehicle” value in data set [1] came out at 21%. In addition, in data set [2], the “reduction in DA turnover in the ipsilateral side to the lesion compared to vehicle” value is given as 39%. In addition, in the data set on normal F344 rats, the “increase in DA turnover in the SN compared to vehicle” value came to 34% and the “increase in DA turnover in the striatum compared to vehicle” value amounted to 25%. The “stability in 0.9% sterile saline” value in data set [3] is “stable”. Also, the “Fiber Density for the Lesioned SNpr, Rostral” value in data set [4] (n = 6, vehicle 0.20 ± 0.03) is on record as 0.26 ± 0.09. Further, the “Fiber Density for the Lesioned SNpr, Middle” value in data set [4] (n = 6, vehicle 0.22 ± 0.07) is listed as 0.41 ± 0.20. In addition, in data set [4] (n = 6, vehicle 1.10 ± 0.67), the “Fiber Density for the Lesioned SNpr, Caudal” value turned out to be 0.91 ± 0.41.
